Measured values reported in ChEMBL document CHEMBL2384952, “Synthesis, antifungal and cytotoxic activities of 2-aryl-3-((piperidin-1-yl)ethyl)thiazolidinones” (Eur J Med Chem, 2013).
Converted amounts (≈) assume the structure as drawn.

How the values were obtained:
[1] = test system: Vero; assay: Cytotoxicity against African green monkey Vero cells at 12.3 ug/mL by neutral red dye uptake assay relative to control; format: cell-based; details: chlorocebus sabaeus
Procedure, shortened: (§1)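 Vero cells (over 99% viable by trypan blue exclusion) were exposed to serial compound dilutions in E-MEM, with fresh E-MEM as negative control, for 72 h at 37 °C, 5% CO2. Cells were then given 3.3 mg/L neutral red for 2 h, and the dye was extracted with 50% ethanol/1% acetic acid. A540 was read, and viability was calculated as treated/control absorbance × 100.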

[2] = test system: Vero; assay: Cytotoxicity against African green monkey Vero cells at 25 ug/mL by neutral red dye uptake assay relative to control; format: cell-based; details: chlorocebus sabaeus; procedure, shortened: as §1
[3] = test system: Vero; assay: Cytotoxicity against African green monkey Vero cells at 49 ug/mL by neutral red dye uptake assay relative to control; format: cell-based; details: chlorocebus sabaeus; procedure, shortened: as §1
[4] = test system: Vero; assay: Cytotoxicity against African green monkey Vero cells at 98 ug/mL by neutral red dye uptake assay relative to control; format: cell-based; details: chlorocebus sabaeus; procedure, shortened: as §1
[5] = test system: Vero; assay: Cytotoxicity against African green monkey Vero cells at 197 ug/mL by neutral red dye uptake assay relative to control; format: cell-based; details: chlorocebus sabaeus; procedure, shortened: as §1
[6] = test system: Vero; assay: Cytotoxicity against African green monkey Vero cells at 394 ug/mL by neutral red dye uptake assay relative to control; format: cell-based; details: chlorocebus sabaeus; procedure, shortened: as §1
[7] = test system: Vero; assay: Cytotoxicity against African green monkey Vero cells at 787 ug/mL by neutral red dye uptake assay relative to control; format: cell-based; details: chlorocebus sabaeus; procedure, shortened: as §1
[8] = test system: Vero; assay: Cytotoxicity against African green monkey Vero cells at 1575 ug/mL by neutral red dye uptake assay relative to control; format: cell-based; details: chlorocebus sabaeus; procedure, shortened: as §1
[9] = test system: Vero; assay: Cytotoxicity against African green monkey Vero cells at 3150 ug/mL by neutral red dye uptake assay relative to control; format: cell-based; details: chlorocebus sabaeus; procedure, shortened: as §1
[10] = test system: Candida parapsilosis; assay: Antifungal activity against Candida parapsilosis after 48 hrs by CLSI M27A3 broth microdilution method; format: functional; details: Lodderomyces parapsilosis
Procedure, shortened: (§2)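 Yeasts were kept on Sabouraud dextrose agar and subcultured at 35 °C for at least 2 days. They were suspended in saline to McFarland 0.5 and diluted in RPMI. Ten successive dilutions were made from a 1.6 mg/mL DMSO stock per CLSI broth microdilution, then incubated at 37 °C for 48 h. Growth was read visually against a growth-control well, and MIC is the lowest concentration inhibiting growth.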

[11] = test system: Geotrichum; assay: Antifungal activity against Geotrichum species after 48 hrs by CLSI M27A3 broth microdilution method; format: functional; procedure, shortened: as §2
[12] = test system: Papiliotrema laurentii; assay: Antifungal activity against Cryptococcus laurentii after 48 hrs by CLSI M27A3 broth microdilution method; format: functional; procedure, shortened: as §2
[13] = test system: Rhodotorula; assay: Antifungal activity against Rhodotorula species after 48 hrs by CLSI M27A3 broth microdilution method; format: functional; procedure, shortened: as §2
[14] = test system: Candida albicans; assay: Antifungal activity against Candida albicans after 48 hrs by CLSI M27A3 broth microdilution method; format: functional; procedure, shortened: as §2
[15] = test system: Trichosporon asahii; assay: Antifungal activity against Trichosporon asahii after 48 hrs by CLSI M27A3 broth microdilution method; format: functional; procedure, shortened: as §2
[16] = test system: Meyerozyma guilliermondii; assay: Antifungal activity against Candida guilliermondii after 48 hrs by CLSI M27A3 broth microdilution method; format: functional; procedure, shortened: as §2

| Structure (SMILES) | Cell viability [1] [%] | Cell viability [2] [%] | Cell viability [3] [%] | Cell viability [4] [%] | Cell viability [5] [%] | Cell viability [6] [%] | Cell viability [7] [%] | Cell viability [8] [%] | Cell viability [9] [%] | MFC [10] [µg/mL] | MIC [10] [µg/mL] | MFC [11] [µg/mL] | MIC [11] [µg/mL] | MFC [12] [µg/mL] | MIC [12] [µg/mL] | MFC [13] [µg/mL] | MIC [13] [µg/mL] | MFC [14] [µg/mL] | MIC [14] [µg/mL] | MFC [15] [µg/mL] | further results |
| --- | --- | --- | --- | --- | --- | --- | --- | --- | --- | --- | --- | --- | --- | --- | --- | --- | --- | --- | --- | --- | --- |
| O=C1CSC(c2ccc([N+](=O)[O-])cc2)N1CCN1CCCCC1 (stereo not drawn) | 100 | 100 | 100 | 87 | 72 | 66 | 21 | 15 | 10 | 100 (≈ 298 µM) | 100 (≈ 298 µM) | 50 (≈ 149 µM) | 50 (≈ 149 µM) | 100 (≈ 298 µM) | 100 (≈ 298 µM) | 30 (≈ 89.4 µM) | 30 (≈ 89.4 µM) | 62 (≈ 185 µM) | 62 (≈ 185 µM) | 100 (≈ 298 µM) | MIC [15]: 100 µg/mL (≈ 298 µM); MFC [16]: 100 µg/mL (≈ 298 µM); MIC [16]: 100 µg/mL (≈ 298 µM) |
| COc1ccc(C2SCC(=O)N2CCN2CCCCC2)cc1 (stereo not drawn) | 100 | 100 | 100 | 89 | 87 | 73 | 33 | 11 | 11 | 50 (≈ 156 µM) | 50 (≈ 156 µM) | > 400 | > 400 | 100 (≈ 312 µM) | 100 (≈ 312 µM) | 33.5 (≈ 105 µM) | 33.5 (≈ 105 µM) | 75 (≈ 234 µM) | 75 (≈ 234 µM) | > 400 | MIC [15]: > 400 µg/mL; MFC [16]: 100 µg/mL (≈ 312 µM); MIC [16]: 100 µg/mL (≈ 312 µM) |
| O=C1CSC(c2ccc(F)cc2)N1CCN1CCCCC1 (stereo not drawn) | 100 | 100 | 100 | 87 | 73 | 52 | 17 | 14 | 11 | 100 (≈ 324 µM) | 100 (≈ 324 µM) | 50 (≈ 162 µM) | 50 (≈ 162 µM) | 100 (≈ 324 µM) | 100 (≈ 324 µM) | 25 (≈ 81.1 µM) | 25 (≈ 81.1 µM) | 45 (≈ 146 µM) | 45 (≈ 146 µM) | 100 (≈ 324 µM) | MIC [15]: 100 µg/mL (≈ 324 µM); MFC [16]: 100 µg/mL (≈ 324 µM); MIC [16]: 100 µg/mL (≈ 324 µM) |
| O=C1CSC(c2ccccc2Cl)N1CCN1CCCCC1 (stereo not drawn) | 100 | 100 | 100 | 94 | 71 | 31 | 38 | 16 | 22 | 100 (≈ 308 µM) | 100 (≈ 308 µM) | 50 (≈ 154 µM) | 50 (≈ 154 µM) | 100 (≈ 308 µM) | 100 (≈ 308 µM) | 33 (≈ 102 µM) | 33 (≈ 102 µM) | 75 (≈ 231 µM) | 75 (≈ 231 µM) | 66.5 (≈ 205 µM) | MIC [15]: 66.5 µg/mL (≈ 205 µM); MFC [16]: 100 µg/mL (≈ 308 µM); MIC [16]: 100 µg/mL (≈ 308 µM) |
| O=C1CSC(c2cccc(Cl)c2)N1CCN1CCCCC1 (stereo not drawn) | 100 | 100 | 100 | 100 | 77 | 45 | 31 | 20 | 15 | 100 (≈ 308 µM) | 100 (≈ 308 µM) | 50 (≈ 154 µM) | 50 (≈ 154 µM) | 100 (≈ 308 µM) | 100 (≈ 308 µM) | 25 (≈ 77 µM) | 25 (≈ 77 µM) | 62 (≈ 191 µM) | 62 (≈ 191 µM) | 100 (≈ 308 µM) | MIC [15]: 100 µg/mL (≈ 308 µM); MFC [16]: 100 µg/mL (≈ 308 µM); MIC [16]: 100 µg/mL (≈ 308 µM) |
| O=C1CSC(c2ccc(Cl)cc2)N1CCN1CCCCC1 (stereo not drawn) | 90 | 84 | 84 | 74 | 68 | 28 | 15 | 13 | 11 | 100 (≈ 308 µM) | 100 (≈ 308 µM) | 50 (≈ 154 µM) | 50 (≈ 154 µM) | 100 (≈ 308 µM) | 100 (≈ 308 µM) | 50 (≈ 154 µM) | 50 (≈ 154 µM) | 62 (≈ 191 µM) | 62 (≈ 191 µM) | 50 (≈ 154 µM) | MIC [15]: 50 µg/mL (≈ 154 µM); MFC [16]: 100 µg/mL (≈ 308 µM); MIC [16]: 100 µg/mL (≈ 308 µM) |
